Columns and labels:
[1] = test system: P388; assay: Inhibitory concentration required to reduce cell number to 50% of control cultures in P388 (murine leukemia cell line); format: functional, cell-based; settings: Mus musculus
Summary of the method: (§1)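 Murine P388 leukemia, Lewis lung carcinoma (LL), and human Jurkat leukemia (JLC) cells, plus amsacrine- and doxorubicin-resistant Jurkat derivatives (JLA, JLD), were grown with drug. Seeding per well was 4.5×10^3 (P388), 10^3 (LL) and 3.75×10^3 (Jurkat). Exposure was 3 days (P388) or 4 days (others). Growth was read by [3H]TdR uptake (P388) or sulforhodamine assay. IC50 is the drug concentration (nM) halving cell number versus controls. Ratios are JLA/JLC and JLD/JLC IC50. Independent assays were run in duplicate.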

[2] = Ratio of IC50 values obtained from Jurkat lines, (JLa /JLc); format: functional, Homo sapiens; summary of the method: as §1
[3] = test system: Lewis lung carcinoma cell line; assay: Inhibitory concentration required to reduce cell number to 50% of control cultures in LL(Lewis lung carcinoma cell line); format: functional, cell-based; settings: Mus musculus; summary of the method: as §1
[4] = Ratio of IC50 values obtained from Jurkat lines, (JLd /JLc); format: functional, Homo sapiens; summary of the method: as §1
[5] = Inhibitory concentration required to reduce cell number to 50% of control cultures in JLc(Jurkat human leukemia); format: functional; summary of the method: as §1
[6] = test system: HCT-116; assay: Inhibitory concentration required to reduce cell growth to 50% of control cultures in the HTC116 human cell line; format: functional
[7] = (§2) Average GI50 value for the drug over the whole cell line panel; format: functional
[8] = test system: MCF7; assay: Inhibitory concentration required to reduce cell growth to 50% of control cultures in the MCF-7 human cell line; format: functional
[9] = test system: HT-29; assay: Inhibitory concentration required to reduce cell growth to 50% of control cultures in the HT-29 human cell line; format: functional
[10] = test system: CAKI-1; assay: Inhibitory concentration required to reduce cell growth to 50% of control cultures in the CAK1 human cell line; format: functional
[11] = Inhibitory concentration required to reduce cell growth to 50% of control cultures in the NCI-ADR human cell line; format: functional; settings: NCI/ADR-RES
[12] = test system: SK-OV-3; assay: Inhibitory concentration required to reduce cell growth to 50% of control cultures in the SKOV3 human cell line; format: functional
[13] = test system: U-937; assay: Inhibitory concentration of the drug resulting in inhibition of cell growth to 50% of controls in U937 (human leukemia); format: functional, cell-based
[14] = test system: MOLT-4; assay: Inhibitory concentration of the drug resulting in inhibition of cell growth to 50% of controls in MOLT-4 (human leukemia); format: functional, cell-based
[15] = test system: HT-29; assay: Inhibitory concentration of the drug resulting in inhibition of cell growth to 50% of controls in HT-29 (human colon); format: functional, cell-based
[16] = Ratio of IC50 values obtained from D3F-C10 and D3F cell lines; format: functional
[17] = test system: Mus musculus; assay: In vivo activity in HT-29 model for tumor growth delay after i.p. administration of 20 mg/kg in nude mice; settings: route intraperitoneal
[18] = Concentration of the drug to reduce cell number to 50% of controls in AuxB1 cell line; format: functional, cell-based
[19] = test system: Mus musculus; assay: In vivo activity in colon 38 model for tumor growth delay after i.p. administration of 13.3 mg/kg in C57/B1 mice; format: functional; settings: route intraperitoneal
Summary of the method: (§3)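 Treatment started at about 4 mm diameter, with 5 mice per group. Hydrochloride salts in distilled water were given intraperitoneally at 0.01 mL/g, q4d × 3. Calliper measurements were taken three times weekly; volume = 0.52·a²·b. Growth delay is the time for mean tumour volume to reach 4-fold pretreatment volume.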

[20] = test system: Mus musculus; assay: In vivo activity in colon 38 model for tumor growth delay after i.p. administration of 20 mg/kg in C57/B1 mice; format: functional; settings: route intraperitoneal; summary of the method: as §3
[21] = test system: D3F; assay: Concentration of the drug to reduce cell number to 50% of controls in D3F cell line; format: functional, cell-based
[22] = test system: Mus musculus; assay: In vivo activity in colon 38 model for tumor growth delay after i.p. administration of 30 mg/kg in C57/B1 mice; format: functional; settings: route intraperitoneal; summary of the method: as §3
[23] = Ratio of IC50 values obtained from CHrC5 and AuxB1 cell lines; format: functional
[24] = test system: Mus musculus; assay: In vivo activity in colon 38 model for tumor growth delay after i.p. administration of 8.9 mg/kg in C57/B1 mice; format: functional; settings: route intraperitoneal; summary of the method: as §3
[25] = test system: Mus musculus; assay: In vivo activity in HT-29 model for tumor growth delay after i.p. administration of 13.3 mg/kg in nude mice; settings: route intraperitoneal
[26] = test system: Lewis lung carcinoma cell line; assay: Inhibitory concentration required to reduce cell number to 50% of control cultures in LL (Lewis lung carcinoma cell line); format: functional, cell-based; settings: Mus musculus; summary of the method: as §1
[27] = test system: Whole cell line panel; assay: as §2; format: functional

Structure (SMILES)	IC50 [1] [nM]	Ratio [2]	IC50 [3] [nM]	Ratio [4]	IC50 [5] [nM]	other results
Cc1cccc2nc3cccc(C(=O)NCCN(C)C)c3nc12	18	1.1	39	1.1	207	–
Cc1cccc2nc3cccc(C(=O)NCCN(C)CCCN(C)CCNC(=O)c4cccc5nc6cccc(C)c6nc45)c3nc12	1.6	0.4	0.3	0.8	0.08	GI50 [6]: < 0.1 nM; GI50 [7]: 0.29 nM; GI50 [8]: < 10 nM; GI50 [9]: < 10 nM; GI50 [10]: < 0.1 nM; GI50 [11]: < 0.1 nM; GI50 [12]: < 0.1 nM
Cc1cccc2cc3cccc(C(=O)NCCN(C)C)c3nc12	–	4.6	5.6	4.8	46	–
Cc1cccc2nc3cccc(C(=O)NCCN(C)CCN(C)CCNC(=O)c4cccc5nc6cccc(C)c6nc45)c3nc12	33	0.4	20	0.6	5.3	–
Cc1cccc2nc3cccc(C(=O)NCCCNCCNCCCNC(=O)c4cccc5nc6cccc(C)c6nc45)c3nc12	740	0.4	35	1.3	1.7	GI50 [6]: 21 nM; GI50 [7]: 524 nM; GI50 [8]: 24 nM; GI50 [9]: 27 nM; GI50 [10]: 1000 nM; GI50 [11]: 8030 nM; GI50 [12]: 8890 nM
Cc1cccc2nc3cccc(C(=O)NCCNCCCNCCNC(=O)c4cccc5nc6cccc(C)c6nc45)c3nc12	7.4	0.7	1.2	0.6	0.24	–
Cc1cccc2nc3cccc(C(=O)NCCCN4CCN(CCCNC(=O)c5cccc6nc7cccc(C)c7nc56)CC4)c3nc12	48	0.8	0.46	0.7	1.3	–
Cc1cccc2nc3cccc(C(=O)NCCN4CCN(CCNC(=O)c5cccc6nc7cccc(C)c7nc56)CC4)c3nc12	2240	0.6	12	0.9	11	–
Cc1cccc2nc3cccc(C(=O)NCCCNCCCCNCCCNC(=O)c4cccc5nc6cccc(C)c6nc45)c3nc12	880	0.2	112	1.2	8.7	GI50 [6]: 335 nM; GI50 [7]: 2000 nM; GI50 [8]: 74 nM; GI50 [9]: 366 nM; GI50 [10]: 8280 nM; GI50 [11]: 906 nM; GI50 [12]: 13600 nM
Cc1cccc2nc3cccc(C(=O)NCCCCN4CCN(CCCCNC(=O)c5cccc6nc7cccc(C)c7nc56)CC4)c3nc12	96	0.5	0.34	0.5	1.1	–
O=C1c2cccc3cccc(c23)C(=O)N1CCNCCCNCCN1C(=O)c2cccc3cccc(c23)C1=O [ELINAFIDE]	1.5	0.3	11	0.6	0.7	IC50 [13]: 0.34 nM; IC50 [14]: 0.037 nM; IC50 [15]: 0.15 nM
Cc1cccc2nc3cccc(C(=O)NCCCCNCCCCNCCCCNC(=O)c4cccc5nc6cccc(C)c6nc45)c3nc12	890	0.3	290	0.9	67	–
Cc1ccc(C)c2nc3c(C(=O)NCCNCCNCCNC(=O)c4cccc5nc6c(C)ccc(C)c6nc45)cccc3nc12	8.3	0.5	3.9	0.6	0.6	Ratio [16]: 0.77; Growth delay [17]: 7.8 days; IC50 [13]: 0.52 nM; IC50 [18]: 4.5 nM; Growth delay [19]: 2.4 days; Growth delay [20]: 4.4 days; IC50 [21]: 6.5 nM; Growth delay [22]: 7.5 days; Ratio [23]: 30.3; Growth delay [24]: 2.8 days; IC50 [14]: 0.067 nM; IC50 [15]: 0.15 nM
CCCN(CCNC(=O)c1cccc2nc3cccc(C)c3nc12)CCN(CCC)CCNC(=O)c1cccc2nc3cccc(C)c3nc12	250	0.5	120	0.8	46	–
Cc1cccc2nc3cccc(C(=O)NCCNCCNCCNC(=O)c4cccc5nc6cccc(C)c6nc45)c3nc12	21	0.5	2.8	0.9	0.18	Ratio [16]: 0.91; IC50 [13]: 0.047 nM; IC50 [18]: 3.7 nM; GI50 [6]: < 10 nM; Growth delay [19]: 4 days; Growth delay [20]: 7 days; Growth delay [25]: 2.4 days; GI50 [7]: 13 nM; GI50 [8]: < 10 nM; IC50 [21]: 4.4 nM; Ratio [23]: 47.1; GI50 [9]: < 10 nM; GI50 [10]: < 10 nM; Growth delay [24]: 2.8 days; GI50 [11]: 15 nM; IC50 [14]: 0.0062 nM; IC50 [15]: 0.08 nM; GI50 [12]: < 10 nM
Cc1ccc(Cl)c2nc3cccc(C(=O)NCCNCCNCCNC(=O)c4cccc5nc6c(Cl)ccc(C)c6nc45)c3nc12	37	0.4	10	0.8	0.6	–
CCN(CCNC(=O)c1cccc2nc3cccc(C)c3nc12)CCN(CC)CCNC(=O)c1cccc2nc3cccc(C)c3nc12	170	0.6	48	0.7	16	–
Cc1cccc2nc3cccc(C(=O)NCCCN(C)CCCNC(=O)c4cccc5nc6cccc(C)c6nc45)c3nc12	–	0.6	–	0.6	5.6	Ratio [16]: 0.57; IC50 [13]: 6.9 nM; IC50 [18]: 0.57 nM; GI50 [6]: < 10 nM; IC50 [26]: 3.3 nM; GI50 [27]: 20 nM; GI50 [8]: < 10 nM; IC50 [21]: 2.9 nM; Ratio [23]: 31.3; GI50 [9]: < 10 nM; GI50 [10]: < 10 nM; GI50 [11]: 19 nM; IC50 [14]: 0.35 nM; IC50 [15]: 1.5 nM; GI50 [12]: 220 nM
Cc1cccc2nc3cccc(C(=O)NCCCNCCCNCCCNC(=O)c4cccc5nc6cccc(C)c6nc45)c3nc12	430	0.5	31	1	1.3	–

From ChEMBL document CHEMBL1134642, “Dicationic bis(9-methylphenazine-1-carboxamides): relationships between biological activity and linker chain structure for a series of potent topoisomerase targeted anticancer drugs” (J Med Chem, 2001)
